Experimental data: article PMC9647114 (Journal of Clinical and Translational Hepatology, 2022)
Bridges are numbered along the chain shown (N, C = ends). Where no end group is shown, it is not given here.

Legend:
integrin a6 = details: peptide identified by phage display; cited from earlier work
[1] = tested on: subcutaneous HCC-LM3 tumor; assay: NIRF imaging and ex vivo biodistribution, subcutaneous HCC-LM3 tumor model; assay type: in vivo; details: mice, i.v., statement of the discussion
[2] = tested on: subcutaneous HCC-LM3 tumors; assay: Photoacoustic imaging, subcutaneous HCC-LM3 tumors; assay type: in vivo, mice; details: after i.v. injection, 0 to 48 h
HCC-LM3 cells = assay: Confocal fluorescence microscopy of probe binding to HCC-LM3 cells; assay type: cell-based, human; details: 6 nM probe, 2 h incubation, Fig. 1B
Summary of the method: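 HCC-LM3 cells were grown on glass coverslips for 24 h, then incubated with 6 nM Cy7-labelled probe for 2 h and washed three times in PBS. They were fixed in 4% paraformaldehyde, permeabilised with 0.2% Triton X-100 and blocked with 5% BSA. Staining used rabbit anti-integrin α6 (1:250, overnight, 4°C), then fluorescein goat anti-rabbit (1:1,000, 1 h, 37°C), with DAPI for nuclei. Imaged by confocal microscopy.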

H22 cells = assay: CCK-8 in vitro cytotoxicity assay; assay type: cell-based, mouse; details: 0 to 500 nM, 48 h or 72 h, Supplementary Fig. 3
Summary of the method: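 H22 mouse hepatoma cells grown in DMEM with 10% FBS and 1% pen/strep at 37°C, 5% CO2. Cells were seeded at 3×10^3 per well and left 24 h, then exposed to the Cy7-labelled peptide probe at 0–500 nM for 48 h or 72 h. CCK-8 reagent was then added for 2 h, and absorbance was read at 450 nm.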

[3] = tested on: orthotopic HCC-H22 tumors; assay: NIRF imaging and biodistribution, orthotopic HCC-H22 tumor model; assay type: in vivo, mice; details: orthotopic HCC-H22, tumor and major organs 48 h after injection, Fig. 3
Summary of the method: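 Nude mice carried orthotopic luciferase-tagged H22 liver lesions and received Cy7-labelled probe or Cy7-control peptide i.v. by tail vein. NIRF imaging used 740 nm excitation and a 780 nm filter. Mice were killed 48 h post-injection, and tumor, heart, liver, spleen, kidney, lung and brain were imaged ex vivo. Organ fluorescence intensity was quantified.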

major organs = assay: In vivo toxicity by H&E staining of major organs; details: imaging dose; heart, spleen, lung, kidney, brain of H22 tumor-bearing nude mice vs control group, Supplementary Fig. 9
[4] = tested on: orthotopic HCC-LM3 tumors; assay: NIRF imaging, orthotopic HCC-LM3 tumor model; assay type: in vivo, mice; details: post-injection; sustained until 24 h
orthotopic HCC lesions = assay: NIRF imaging with Cy5 probe, orthotopic HCC mice; assay type: in vivo; details: i.v., Supplementary Fig. 1

For “CRWYDENAC (disulfide 1-9 (inferred)) [RWY]”, the “Binding to integrin a6” value (integrin a6) is listed as “high specificity and affinity”.

For “CRWYDENAC (disulfide 1-9 (inferred)) [Cy7-RWY]”, the Renal clearance [1] was “fast renal clearance”, the “Time at which NIRF and PA signals in the tumor peaked” value [2] was 24 h and the “Time at which NIRF and PA signals started to accumulate in the tumor” value [2] was 2 h. For the same sequence, the “Fluorescence signal in cells by confocal microscopy” value (HCC-LM3 cells) was “Strong red fluorescence signals”, the “Cytotoxicity (cell viability, CCK-8)” value (H22 cells) was “no significant cytotoxicity” and the “Ex vivo fluorescence signal in tumors” value [3] was “high level of the fluorescence signal”. For the same sequence, the “Cell and tissue damage in major organs (H&E)” value (major organs) was “did not find significant cell and tissue damage” and the “Time at which tumor fluorescence signal reached a steady level” value [4] was 6 h.

With “CRWYDENAC (disulfide 1-9 (inferred)) [Cy5-RWY]” the “Homing of probe to HCC lesions (NIRF)” value (orthotopic HCC lesions) was “specifically homed to HCC lesions”.

With “CGGGGGGGC (cysteine pairing not given here) [Cy7-control, reference compound]” the “Fluorescence signal in cells by confocal microscopy” value (HCC-LM3 cells) was “no fluorescence response”.
